Data published in ChEMBL document CHEMBL4118097, “Selective Inhibitors of Dual Leucine Zipper Kinase (DLK, MAP3K12) with Activity in a Model of Alzheimer's Disease” (J Med Chem, 2017).

Assays:
[1] = target: Mitogen-activated protein kinase kinase kinase 12 (Mus musculus) (UniProt Q60700); assay: Inhibition of DLK in CD-1 mouse DRG neuron assessed as axonal protection pre-incubated for 2 hrs before NGF deprivation for 16 to 20 hrs by Campenot chamber based fluorescence assay
Procedure, shortened: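 High-content imaging assay of axon degeneration, with automated quantification of axons. Protection is expressed relative to a positive control in which degeneration was not induced. EC50 was taken from dose-response curves, each point being the average of three independent assays ± SD.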

[2] = target: Casein kinase I isoform gamma-1 (Homo sapiens) (UniProt Q9HCP0); assay: Inhibition of CK1gamma1 (unknown origin) at 1 uM by FRET assay relative to control
[3] = target: Casein kinase I isoform delta (Homo sapiens) (UniProt P48730); assay: Inhibition of CK1delta (unknown origin) at 1 uM by FRET assay relative to control
[4] = target: CDK2/Cyclin A2 (Homo sapiens) (UniProt P24941+P20248); assay: Inhibition of recombinant full length His-tagged human CDK2/CyclinA expressed in baculovirus expression system at 1 uM by FRET assay relative to control
[5] = target: Tyrosine-protein kinase Lck (Homo sapiens) (UniProt P06239); assay: Inhibition of recombinant full length His-tagged human Lck expressed in baculovirus at 1 uM by FRET assay relative to control
[6] = target: Tyrosine-protein kinase JAK1 (Homo sapiens) (UniProt P23458); assay: Inhibition of recombinant GST-tagged human JAK1 catalytic domain (866 to 1154 residues) expressed in baculovirus expression system at 1 uM by FRET relative to control
Procedure, shortened: (§1)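 Single-point screen at 1 μM compound in a 220-kinase panel run by Life Technologies (SelectScreen). Z′-LYTE format: phosphorylation of a labeled peptide substrate read by FRET. Values are reported as percent inhibition.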

[7] = target: Insulin receptor-related protein (Homo sapiens) (UniProt P14616); assay: Inhibition of recombinant GST-tagged human IRR cytoplasmic domain (944 to 1297 residues) expressed in baculovirus expression system at 1 uM by FRET relative to control; procedure, shortened: as §1
[8] = target: Megakaryocyte-associated tyrosine-protein kinase (Homo sapiens) (UniProt P42679); assay: Inhibition of recombinant full length His-tagged human Hyl cytoplasmic domain expressed in Escherichia coli at 1 uM by FRET relative to control
[9] = target: Homeodomain-interacting protein kinase 4 (Homo sapiens) (UniProt Q8NE63); assay: Inhibition of recombinant full length GST-tagged human HIPK4 expressed in baculovirus expression system at 1 uM by FRET relative to control
Procedure, shortened: (§2)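 Single-concentration screen at 1 μM in Life Technologies SelectScreen, across a 220-kinase panel. Z′-LYTE format measures phosphorylation of a labeled peptide by FRET. Results are reported as percent inhibition.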

[10] = target: Fibroblast growth factor receptor 1 (Homo sapiens) (UniProt P11362); assay: Inhibition of recombinant His-tagged human FGFR1 cytoplasmic domain expressed in baculovirus expression system at 1 uM by FRET assay relative to control; procedure, shortened: as §1
Ephrin type-A receptor 7 = Ephrin type-A receptor 7 (Homo sapiens, UniProt Q15375); assay: Inhibition of recombinant GST-tagged human EphA7 cytoplasmic domain expressed in baculovirus expression system at 1 uM by FRET assay relative to control; procedure, shortened: as §1
[11] = target: Protein kinase C epsilon type (Homo sapiens) (UniProt Q02156); assay: Inhibition of recombinant full length human PKCepsilon expressed in baculovirus expression system at 1 uM by FRET assay relative to control
[12] = target: Protein kinase C beta type (Homo sapiens) (UniProt P05771); assay: Inhibition of PKCbeta1 (unknown origin) at 1 uM by FRET assay relative to control
[13] = target: 3-phosphoinositide-dependent protein kinase 1 (Homo sapiens) (UniProt O15530); assay: Inhibition of recombinant full length His-tagged human PDK1 expressed in baculovirus expression system at 1 uM by FRET assay relative to control
[14] = target: Serine/threonine-protein kinase WNK2 (Homo sapiens) (UniProt Q9Y3S1); assay: Inhibition of recombinant GST-tagged human WNK2 expressed in baculovirus expression system at 1 uM by FRET assay relative to control; procedure, shortened: as §1
[15] = target: Non-receptor tyrosine-protein kinase TYK2 (Homo sapiens) (UniProt P29597); assay: Inhibition of recombinant N-terminal GST-tagged human TYK2 (833 to 1187 residues) expressed in baculovirus expression system at 1 uM by FRET assay relative to control; procedure, shortened: as §2
[16] = target: Angiopoietin-1 receptor (Homo sapiens) (UniProt Q02763); assay: Inhibition of recombinant GST-tagged human Tie2 cytoplasmic domain (817 to 1101 residues) expressed in baculovirus expression system at 1 uM by FRET assay relative to control; procedure, shortened: as §1
[17] = target: Tyrosine-protein kinase Tec (Homo sapiens) (UniProt P42680); assay: Inhibition of recombinant full length His-tagged human TEC cytoplasmic domain expressed in baculovirus expression system at 1 uM by FRET assay relative to control
[18] = target: Tyrosine-protein kinase SYK (Homo sapiens) (UniProt P43405); assay: Inhibition of recombinant full length N-terminal GST-tagged human Syk cytoplasmic domain expressed in baculovirus expression system at 1 uM by FRET assay relative to control
[19] = target: Tyrosine-protein kinase receptor TYRO3 (Homo sapiens) (UniProt Q06418); assay: Inhibition of recombinant full length GST-tagged human Rse cytoplasmic domain (451 to 890 residues) expressed in baculovirus expression system at 1 uM by FRET assay relative to control; procedure, shortened: as §2
[20] = target: 5'-AMP-activated protein kinase catalytic subunit alpha-1 (Homo sapiens) (UniProt Q13131); assay: Inhibition of PRKAA1 (unknown origin) at 1 uM by FRET assay relative to control
[21] = target: High affinity nerve growth factor receptor (Homo sapiens, UniProt P04629); assay: Inhibition of recombinant His-tagged human TrkA cytoplasmic domain (441 to 796 residues) expressed in baculovirus expression system by FRET assay
[22] = target: Histamine H1 receptor (Homo sapiens) (UniProt P35367); assay: Binding affinity to recombinant human H1 receptor at 10 uM relative to control
Procedure, shortened: (§3)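 Broad radioligand-binding and enzyme screening panel covering 42 targets (biogenic amine and neuropeptide receptors, ion channels, neurotransmitter transporters, acetylcholinesterase). Single test concentration of 10 μM. Results expressed as binding relative to control, with a hit defined as >50% of control.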

[23] = target: Neuronal acetylcholine receptor; alpha4/beta2 (Homo sapiens) (UniProt P17787+P43681); assay: Binding affinity to alpha4beta2 nAChR (unknown origin) receptor at 10 uM relative to control; type: protein-complex assay; procedure, shortened: as §3
Homo sapiens = species on record: Homo sapiens; assay: Binding affinity to sodium channel site 2 (unknown origin) receptor at 10 uM relative to control; procedure, shortened: as §3
[24] = target: Sodium-dependent dopamine transporter (Homo sapiens) (UniProt Q01959); assay: Binding affinity to recombinant human dopamine transporter at 10 uM relative to control; procedure, shortened: as §3
[25] = target: Acetylcholinesterase (Homo sapiens) (UniProt P22303); assay: Binding affinity to acetylcholinesterase (unknown origin) at 10 uM relative to control; procedure, shortened: as §3

Tyrosine-protein kinase receptor TYRO3 (Homo sapiens), sequence (Q06418 whole entry, the tested form may be a part): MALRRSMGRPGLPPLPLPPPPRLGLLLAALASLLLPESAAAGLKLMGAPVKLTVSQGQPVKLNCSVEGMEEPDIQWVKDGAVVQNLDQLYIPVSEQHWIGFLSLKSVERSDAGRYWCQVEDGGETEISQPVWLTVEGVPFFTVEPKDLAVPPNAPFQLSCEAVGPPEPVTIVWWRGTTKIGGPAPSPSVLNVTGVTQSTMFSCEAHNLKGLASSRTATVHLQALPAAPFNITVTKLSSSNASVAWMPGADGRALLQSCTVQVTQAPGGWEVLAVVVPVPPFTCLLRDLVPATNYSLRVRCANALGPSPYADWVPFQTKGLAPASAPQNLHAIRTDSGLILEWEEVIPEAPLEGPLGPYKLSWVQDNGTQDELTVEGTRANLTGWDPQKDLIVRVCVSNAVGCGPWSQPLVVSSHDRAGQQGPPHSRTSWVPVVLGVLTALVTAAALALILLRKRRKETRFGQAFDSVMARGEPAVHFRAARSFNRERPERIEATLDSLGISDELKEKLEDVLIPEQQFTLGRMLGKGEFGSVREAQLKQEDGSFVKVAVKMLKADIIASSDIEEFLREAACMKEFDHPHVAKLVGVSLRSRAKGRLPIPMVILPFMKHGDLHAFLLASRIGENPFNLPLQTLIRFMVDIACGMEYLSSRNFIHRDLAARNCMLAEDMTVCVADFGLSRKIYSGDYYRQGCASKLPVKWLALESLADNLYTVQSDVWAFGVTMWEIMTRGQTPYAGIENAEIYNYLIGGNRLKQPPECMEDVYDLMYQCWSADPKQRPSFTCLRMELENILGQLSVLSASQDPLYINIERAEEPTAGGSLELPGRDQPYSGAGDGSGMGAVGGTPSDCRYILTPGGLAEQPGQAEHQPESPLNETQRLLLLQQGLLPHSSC
Angiopoietin-1 receptor (Homo sapiens), sequence (Q02763 whole entry, the tested form may be a part): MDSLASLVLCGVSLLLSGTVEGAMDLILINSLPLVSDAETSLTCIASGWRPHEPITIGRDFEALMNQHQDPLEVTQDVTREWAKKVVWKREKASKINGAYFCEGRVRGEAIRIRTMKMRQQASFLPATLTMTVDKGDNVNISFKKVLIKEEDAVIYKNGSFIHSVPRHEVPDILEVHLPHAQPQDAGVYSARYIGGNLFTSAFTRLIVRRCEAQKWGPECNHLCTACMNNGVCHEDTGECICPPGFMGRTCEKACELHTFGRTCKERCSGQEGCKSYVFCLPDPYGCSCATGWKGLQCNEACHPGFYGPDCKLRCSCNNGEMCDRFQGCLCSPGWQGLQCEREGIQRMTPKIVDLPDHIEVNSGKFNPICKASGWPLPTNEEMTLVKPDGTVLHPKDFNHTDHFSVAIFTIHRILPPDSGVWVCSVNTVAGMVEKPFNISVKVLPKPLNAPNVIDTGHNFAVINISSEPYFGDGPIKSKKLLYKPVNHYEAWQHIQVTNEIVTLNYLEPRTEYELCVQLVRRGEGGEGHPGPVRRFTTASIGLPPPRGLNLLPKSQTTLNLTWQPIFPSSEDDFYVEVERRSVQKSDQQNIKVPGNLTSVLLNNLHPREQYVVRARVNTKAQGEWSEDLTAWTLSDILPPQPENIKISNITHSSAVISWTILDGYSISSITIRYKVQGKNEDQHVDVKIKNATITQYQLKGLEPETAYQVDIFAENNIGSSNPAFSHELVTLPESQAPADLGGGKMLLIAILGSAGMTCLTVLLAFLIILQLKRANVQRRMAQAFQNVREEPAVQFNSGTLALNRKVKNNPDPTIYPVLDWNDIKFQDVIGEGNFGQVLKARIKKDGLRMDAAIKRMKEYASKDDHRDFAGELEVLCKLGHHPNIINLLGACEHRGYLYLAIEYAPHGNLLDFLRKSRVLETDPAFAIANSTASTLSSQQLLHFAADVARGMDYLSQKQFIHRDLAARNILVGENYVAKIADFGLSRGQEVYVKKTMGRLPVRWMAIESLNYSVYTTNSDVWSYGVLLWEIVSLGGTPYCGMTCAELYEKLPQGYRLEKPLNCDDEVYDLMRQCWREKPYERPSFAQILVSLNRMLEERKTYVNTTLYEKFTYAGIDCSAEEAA
5'-AMP-activated protein kinase catalytic subunit alpha-1 (Homo sapiens), sequence (Q13131 whole entry, looked up, the tested form may be a part): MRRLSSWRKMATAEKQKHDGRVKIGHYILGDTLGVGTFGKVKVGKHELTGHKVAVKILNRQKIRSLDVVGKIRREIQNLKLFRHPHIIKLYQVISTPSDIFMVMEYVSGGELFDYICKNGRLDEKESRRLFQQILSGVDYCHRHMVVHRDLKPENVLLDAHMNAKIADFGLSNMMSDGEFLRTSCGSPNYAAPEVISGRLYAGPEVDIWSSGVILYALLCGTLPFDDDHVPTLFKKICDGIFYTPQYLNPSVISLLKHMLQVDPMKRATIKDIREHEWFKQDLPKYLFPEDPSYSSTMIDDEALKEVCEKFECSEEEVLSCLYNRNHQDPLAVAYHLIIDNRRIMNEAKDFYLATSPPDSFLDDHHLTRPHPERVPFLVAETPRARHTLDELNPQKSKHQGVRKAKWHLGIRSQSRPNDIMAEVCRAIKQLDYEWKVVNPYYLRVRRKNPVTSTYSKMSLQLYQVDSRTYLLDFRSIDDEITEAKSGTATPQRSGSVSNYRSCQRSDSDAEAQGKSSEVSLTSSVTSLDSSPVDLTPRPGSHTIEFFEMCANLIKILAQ
Protein kinase C beta type (Homo sapiens), sequence (P05771 2-671 limits assumed): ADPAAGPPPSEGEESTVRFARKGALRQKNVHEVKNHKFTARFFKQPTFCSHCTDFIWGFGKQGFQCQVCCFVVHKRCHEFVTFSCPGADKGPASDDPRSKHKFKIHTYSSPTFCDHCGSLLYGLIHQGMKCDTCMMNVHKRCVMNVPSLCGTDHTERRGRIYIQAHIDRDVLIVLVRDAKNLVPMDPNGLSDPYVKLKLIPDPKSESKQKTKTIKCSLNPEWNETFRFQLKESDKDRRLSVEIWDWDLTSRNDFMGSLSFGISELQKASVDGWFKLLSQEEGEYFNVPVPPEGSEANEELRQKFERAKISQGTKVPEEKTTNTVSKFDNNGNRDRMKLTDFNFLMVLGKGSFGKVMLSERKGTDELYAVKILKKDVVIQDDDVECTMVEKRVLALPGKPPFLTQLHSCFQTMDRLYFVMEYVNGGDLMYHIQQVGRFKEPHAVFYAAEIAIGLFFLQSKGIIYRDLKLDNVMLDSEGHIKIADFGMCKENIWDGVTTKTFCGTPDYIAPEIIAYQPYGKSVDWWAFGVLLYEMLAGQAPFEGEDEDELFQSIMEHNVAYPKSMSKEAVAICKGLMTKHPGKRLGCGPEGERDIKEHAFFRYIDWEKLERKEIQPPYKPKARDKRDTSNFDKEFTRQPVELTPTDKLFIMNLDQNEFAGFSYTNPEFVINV
Casein kinase I isoform delta (Homo sapiens), sequence (P48730 whole entry, looked up, canonical isoform): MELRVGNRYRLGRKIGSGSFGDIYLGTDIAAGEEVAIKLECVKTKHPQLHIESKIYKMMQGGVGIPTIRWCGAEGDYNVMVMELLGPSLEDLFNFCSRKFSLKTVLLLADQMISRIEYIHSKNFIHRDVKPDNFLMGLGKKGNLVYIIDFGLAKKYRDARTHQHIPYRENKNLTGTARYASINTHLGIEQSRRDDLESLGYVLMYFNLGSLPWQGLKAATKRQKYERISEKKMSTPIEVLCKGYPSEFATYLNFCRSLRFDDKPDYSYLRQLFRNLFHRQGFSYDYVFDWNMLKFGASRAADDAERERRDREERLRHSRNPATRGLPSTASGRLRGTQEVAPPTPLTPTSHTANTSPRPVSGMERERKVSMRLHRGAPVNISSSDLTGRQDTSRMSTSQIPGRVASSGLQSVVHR
Non-receptor tyrosine-protein kinase TYK2 (Homo sapiens), sequence (P29597 whole entry, the tested form may be a part): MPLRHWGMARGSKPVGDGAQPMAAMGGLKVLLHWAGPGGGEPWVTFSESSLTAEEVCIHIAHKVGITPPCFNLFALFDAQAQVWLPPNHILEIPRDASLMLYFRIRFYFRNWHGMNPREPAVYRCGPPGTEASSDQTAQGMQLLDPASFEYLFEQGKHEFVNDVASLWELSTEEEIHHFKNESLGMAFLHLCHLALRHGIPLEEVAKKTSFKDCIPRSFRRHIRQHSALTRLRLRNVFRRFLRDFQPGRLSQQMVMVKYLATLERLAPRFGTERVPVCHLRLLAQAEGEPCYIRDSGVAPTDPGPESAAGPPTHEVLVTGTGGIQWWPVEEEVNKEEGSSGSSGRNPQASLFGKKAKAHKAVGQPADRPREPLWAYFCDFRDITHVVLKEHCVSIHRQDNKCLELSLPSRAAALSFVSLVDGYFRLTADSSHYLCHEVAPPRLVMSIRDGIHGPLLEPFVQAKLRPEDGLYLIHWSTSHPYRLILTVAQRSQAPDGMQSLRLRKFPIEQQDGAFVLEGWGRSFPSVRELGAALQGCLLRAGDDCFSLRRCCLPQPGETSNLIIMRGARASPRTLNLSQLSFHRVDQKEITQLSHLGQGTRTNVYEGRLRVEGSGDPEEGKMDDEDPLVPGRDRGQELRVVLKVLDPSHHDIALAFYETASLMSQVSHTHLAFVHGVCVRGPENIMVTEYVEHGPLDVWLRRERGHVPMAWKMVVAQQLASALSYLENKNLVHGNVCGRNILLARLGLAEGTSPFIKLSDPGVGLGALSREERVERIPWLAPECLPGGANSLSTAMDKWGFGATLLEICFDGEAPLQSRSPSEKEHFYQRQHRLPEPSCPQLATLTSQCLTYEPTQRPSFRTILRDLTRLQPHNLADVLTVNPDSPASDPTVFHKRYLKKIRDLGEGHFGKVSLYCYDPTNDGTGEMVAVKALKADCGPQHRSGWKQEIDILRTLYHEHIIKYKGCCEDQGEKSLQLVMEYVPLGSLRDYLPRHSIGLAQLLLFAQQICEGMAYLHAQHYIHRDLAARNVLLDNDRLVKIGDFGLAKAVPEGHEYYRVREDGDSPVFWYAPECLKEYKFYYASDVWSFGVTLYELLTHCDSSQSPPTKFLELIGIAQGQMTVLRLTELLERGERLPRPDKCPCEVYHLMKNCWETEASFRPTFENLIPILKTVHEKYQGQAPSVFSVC

Structure (SMILES): CC(C)n1nc(-c2cnc(N)c(OC(F)(F)F)c2)cc1[C@H]1[C@@H]2CN(C3COC3)C[C@@H]21
- Activity [1]: Dose-dependent effect
- inhibition [2]: 8.4%
- inhibition [3]: 10%
- inhibition [4]: 5.7%
- inhibition [5]: 7.5%
- inhibition [6]: 6.9%
- inhibition [7]: 32.7%
- inhibition [8]: 7.5%
- inhibition [9]: 40.7%
- inhibition [10]: 2.4%
- inhibition (Ephrin type-A receptor 7): 39%
- inhibition [11]: 1.9%
- inhibition [12]: 1.1%
- inhibition [13]: 3.3%
- inhibition [14]: 1.4%
- inhibition [15]: 10.7%
- inhibition [16]: 13.7%
- inhibition [17]: -1.5%
- inhibition [18]: 26.8%
- inhibition [19]: 11.2%
- inhibition [20]: 5%
- IC50 [21]: 1550 nM
- Activity [22]: > 50%
- Activity [23]: > 50%
- Activity (Homo sapiens): > 50%
- Activity [24]: > 50%
- Activity [25]: > 50%

Structure (SMILES): Nc1ncc(-c2cc([C@H]3[C@@H]4CN(C5COC5)C[C@@H]43)n(CC3CC3)n2)cc1C(F)(F)F
- Activity [1]: Dose-dependent effect
- inhibition [2]: 2%
- inhibition [3]: -0.3%
- inhibition [4]: 4.3%
- inhibition [5]: 36.1%
- inhibition [6]: 3.9%
- inhibition [7]: 15.9%
- inhibition [8]: 0.1%
- inhibition [9]: 6.8%
- inhibition [10]: 3.4%
- inhibition (Ephrin type-A receptor 7): 51.4%
- inhibition [11]: -5%
- inhibition [12]: -7.3%
- inhibition [13]: -2.7%
- inhibition [14]: -0.6%
- inhibition [15]: 9.3%
- inhibition [16]: 4.6%
- inhibition [17]: 4.8%
- inhibition [18]: 30.6%
- inhibition [19]: 11.3%
- inhibition [20]: 3.3%
- IC50 [21]: 383 nM
- Activity [22]: > 50%
- Activity [23]: > 50%
- Activity (Homo sapiens): > 50%
- Activity [24]: > 50%
- Activity [25]: > 50%
